Experiments:
[1] = biological target: T1, Histone-arginine methyltransferase CARM1 (Mus musculus, UniProt Q9WVG6); assay: Inhibition of N-terminal His-tagged mouse recombinant CARM1 expressed in Sf9 cells by microbeta counting
T1 sequence (Q9WVG6 whole entry): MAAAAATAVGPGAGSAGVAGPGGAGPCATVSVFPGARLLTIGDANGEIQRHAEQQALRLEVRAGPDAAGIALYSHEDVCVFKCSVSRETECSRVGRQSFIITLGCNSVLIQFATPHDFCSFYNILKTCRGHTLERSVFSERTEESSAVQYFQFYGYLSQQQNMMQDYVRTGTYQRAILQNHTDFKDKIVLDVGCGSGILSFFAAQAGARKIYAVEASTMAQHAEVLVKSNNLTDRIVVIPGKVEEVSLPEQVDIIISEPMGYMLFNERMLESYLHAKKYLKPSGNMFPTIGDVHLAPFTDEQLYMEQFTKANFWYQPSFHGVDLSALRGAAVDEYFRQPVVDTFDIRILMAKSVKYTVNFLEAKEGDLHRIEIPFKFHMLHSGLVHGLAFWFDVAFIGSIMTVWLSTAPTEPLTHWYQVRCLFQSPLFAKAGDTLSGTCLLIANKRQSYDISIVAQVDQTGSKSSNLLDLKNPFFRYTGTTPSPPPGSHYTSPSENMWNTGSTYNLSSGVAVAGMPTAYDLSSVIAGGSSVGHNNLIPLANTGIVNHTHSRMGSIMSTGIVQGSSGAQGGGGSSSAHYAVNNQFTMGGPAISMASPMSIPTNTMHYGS
How it was run: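 Recombinant CARM1 with histone H3 substrate, in Tris-HCl pH 9. Enzyme pre-incubated with compound for 10 min at RT. [3H]SAM (20% labelled, 0.033 mCi/ml) and H3 were added, then 15 min at 30 °C. Quenched with SAH and spotted on P30 filtermat. Washed twice with 10% TCA and once with 95% ethanol, then wax scintillant counting. Values are means of at least two experiments.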

[2] = (§1) Volume of distribution at steady state in iv dosed rat; assay type: ADME, organism-based; settings: in vivo, read-out: Vdss
[3] = (§2) Half life in iv dosed rat; assay type: ADME, organism-based; settings: in vivo
[4] = Bioavailability in rat; assay type: ADME, organism-based; settings: in vivo
[5] = (§3) Clearance in iv dosed rat; assay type: ADME, organism-based; settings: in vivo
[6] = biological target: T2, Histone-lysine N-methyltransferase SETD7 (Homo sapiens, UniProt Q8WTS6); assay: Inhibition of N-terminal His-tagged human recombinant SET7/9 expressed in Escherichia coli by microbeta counting
T2 sequence (Q8WTS6 whole entry): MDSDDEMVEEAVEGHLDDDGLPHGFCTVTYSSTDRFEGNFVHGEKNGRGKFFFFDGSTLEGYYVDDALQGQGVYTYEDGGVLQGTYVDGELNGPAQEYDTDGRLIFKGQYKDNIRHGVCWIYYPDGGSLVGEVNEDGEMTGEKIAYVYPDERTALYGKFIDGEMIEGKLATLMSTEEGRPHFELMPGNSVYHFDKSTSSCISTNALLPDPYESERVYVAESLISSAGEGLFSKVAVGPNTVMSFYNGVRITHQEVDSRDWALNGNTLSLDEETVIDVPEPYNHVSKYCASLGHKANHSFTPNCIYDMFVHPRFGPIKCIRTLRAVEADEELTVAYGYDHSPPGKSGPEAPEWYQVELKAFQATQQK
How it was run: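 His-tagged human SET9 made in E. coli, with histone H3 substrate, in Tris-HCl pH 9. Compound and enzyme pre-incubated for 10 min at RT. [3H]SAM (20% labelled, 0.011 mCi/ml) and H3 were added, then 45 min at 37 °C. Reaction stopped and transferred to a flashplate. Washed twice with 10% TCA, dried and counted.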

[7] = biological target: Protein arginine N-methyltransferase 1 (Homo sapiens, UniProt Q99873); assay: Inhibition of N-terminal GST-tagged human recombinant PRMT1 expressed in Escherichia coli by microbeta counting
Sequence of Protein arginine N-methyltransferase 1 (Q99873 whole entry): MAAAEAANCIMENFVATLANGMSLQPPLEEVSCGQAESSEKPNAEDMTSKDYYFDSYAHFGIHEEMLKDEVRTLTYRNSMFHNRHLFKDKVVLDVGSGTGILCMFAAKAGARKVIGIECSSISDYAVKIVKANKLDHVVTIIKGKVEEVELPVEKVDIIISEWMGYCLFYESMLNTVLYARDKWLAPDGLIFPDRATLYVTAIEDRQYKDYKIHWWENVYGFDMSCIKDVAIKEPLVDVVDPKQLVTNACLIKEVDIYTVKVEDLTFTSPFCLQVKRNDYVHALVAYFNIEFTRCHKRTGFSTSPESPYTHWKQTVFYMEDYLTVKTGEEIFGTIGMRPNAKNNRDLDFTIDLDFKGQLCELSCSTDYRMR
How it was run: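 GST-tagged human PRMT1 made in E. coli, with recombinant histone H4 as substrate, in Tris-HCl pH 9. Enzyme pre-incubated with compound for 10 min at RT. [3H]SAM (20% labelled, 0.033 mCi/ml) and H4 were added, then 15 min at 30 °C. Stopped with SAH and spotted onto P30 filtermat. Washed with 10% TCA and 95% ethanol, then scintillation-counted.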

[8] = system: Rattus norvegicus; assay: as §1; assay type: ADME, organism-based; settings: in vivo
[9] = system: Rattus norvegicus; assay: as §2; assay type: ADME, organism-based; settings: in vivo
[10] = system: Rattus norvegicus; assay: as §3; assay type: ADME, organism-based; settings: in vivo

SMILES	IC50 [1]	further results
CNCCNCc1cc(-n2nc(C(F)(F)F)cc2C(=O)NCc2ccccc2OC)cc(C(F)(F)F)c1	> 20 µM	
CNCCNCc1cccc(-n2nc(C(F)(F)F)cc2C(=O)NCc2cccc3ccccc23)c1	0.32 µM	Vd [2]: 0.2 L/kg; half-life [3]: 84 min; bioavailability [4]: 3%; clearance [5]: 38.3 mL/min/kg
CNCCNCc1cccc(-n2nc(C(F)(F)F)cc2C(=O)NCc2cccc3c2OCCO3)c1	0.71 µM	
CNCCNCc1cccc(-n2nc(C(F)(F)F)cc2C(=O)NCC2CCCCC2)c1	3.6 µM	
CCc1ccccc1CNC(=O)c1cc(C(F)(F)F)nn1-c1cccc(CNCCNC)c1	1.61 µM	
CNCCNCc1cccc(-n2nc(C(F)(F)F)cc2C(=O)NCc2ccccc2)c1	> 10 µM	
CNCCNCc1cccc(-n2nc(C(F)(F)F)cc2C(=O)NCc2nc3ccccc3n2C)c1	4.7 µM	
CNCCNCc1cccc(-n2nc(C(F)(F)F)cc2-c2nnc(-c3ccccc3OC)o2)c1		Vd [2]: 0.6 L/kg; half-life [3]: 108 min; bioavailability [4]: 3%; clearance [5]: 36.7 mL/min/kg
CNCCNCc1cccc(-n2nc(C(F)(F)F)cc2C(=O)NCc2cc(F)ccc2OC)c1	0.71 µM	
CNCCNCc1cccc(-n2nc(C(F)(F)F)cc2C(=O)NCc2ccccc2N)c1	> 10 µM	
CNCCNCc1ccc2c(c1)n1nc(C(F)(F)F)cc1c(=O)n2Cc1ccccc1OC	> 10 µM	
CNCCNCc1cccc(-n2nc(C(F)(F)F)cc2C(=O)NCc2nc3ccccc3[nH]2)c1	4.3 µM	
CNCCNCc1cccc(-n2nc(C(F)(F)F)cc2C(=O)NCc2c(OC)ccc3ccccc23)c1	3.35 µM	
CNCCNCc1cccc(-n2nc(C(F)(F)F)cc2C(=O)NCCc2c[nH]c3ccccc23)c1	1.8 µM	
CNCCNCc1cccc(-n2nc(C(F)(F)F)cc2C(=O)NCc2ccccc2C)c1	13.1 µM	
CNCCNCc1cccc(-n2nc(C(F)(F)F)cc2C(=O)NCc2ccccc2OC(F)(F)F)c1	6.5 µM	
COc1ccccc1CNC(=O)c1cc(C(F)(F)F)nn1-c1cccc(CNC(=O)[C@H](C)N)c1		Vdss [8]: 33.6 L/kg; t1/2 [9]: 4.2 min; CL [10]: 86 L/h/kg

Second part, led by results:

IC50 [1]	SMILES	further results
0.9 µM	CCOc1ccccc1CNC(=O)c1cc(C(F)(F)F)nn1-c1cccc(CNCCNC)c1	Vd [2]: 0.1 L/kg; half-life [3]: 30 min; bioavailability [4]: 2%; clearance [5]: 20 mL/min/kg
0.2 µM	CNCCNCc1cccc(-n2nc(C(F)(F)F)cc2C(=O)NCc2ccccc2OC)c1	IC50 [6]: > 100 µM; Vd [2]: 1.4 L/kg; IC50 [7]: > 100 µM; half-life [3]: 126 min; bioavailability [4]: 4%; clearance [5]: 20 mL/min/kg
> 20 µM	COc1ccccc1CNC(=O)c1cc(C(F)(F)F)nn1-c1cccc(CCNC(=O)[C@H](C)N)c1	
7.9 µM	COc1ccccc1CNC(=O)c1cc(C(F)(F)F)nn1-c1cccc(CNCCN(C)C)c1	
> 20 µM	COc1ccccc1CNC(=O)c1cc(C(F)(F)F)nn1-c1cccc(CNC(=O)[C@H](C)O)c1	
21 µM	CNCCNC(C)c1cccc(-n2nc(C(F)(F)F)cc2C(=O)NCc2ccccc2OC)c1 (stereo unspecified)	
5.6 µM	CNCCNCc1cc(-n2nc(C(F)(F)F)cc2C(=O)NCc2ccccc2OC)ccc1F	
> 20 µM	COc1ccccc1CNC(=O)c1cc(C(F)(F)F)nn1-c1cccc(-c2n[nH]c([C@H](C)N)n2)c1	
> 20 µM	COc1ccccc1CNC(=O)c1cc(C(F)(F)F)nn1-c1cccc(-c2noc([C@H](C)N)n2)c1	
7.7 µM	CCNCCNCc1cccc(-n2nc(C(F)(F)F)cc2C(=O)NCc2ccccc2OC)c1	
4.5 µM	COc1ccccc1CNC(=O)c1cc(C(F)(F)F)nn1-c1cccc(CNC(=S)[C@H](C)N)c1	
7.94 µM	CNCCNCc1cc(-n2nc(C(F)(F)F)cc2C(=O)NCc2ccccc2OC)ccc1C	
> 20 µM	COc1ccccc1CNC(=O)c1cc(C(F)(F)F)nn1-c1cccc(CNC2CCNC2)c1 (stereo unspecified)	
> 20 µM	CNCCNC(=O)c1cccc(-n2nc(C(F)(F)F)cc2C(=O)NCc2ccccc2OC)c1	
1 µM	COc1ccccc1CNC(=O)c1cc(C(F)(F)F)nn1-c1cccc(CNCCN)c1	
